Experimental data pooled from the literature.
Each line is one published result; the experiments were not run side by side.
Target: Casein kinase I isoform gamma-3 (CSNK1G3, Homo sapiens, UniProt Q9Y6M4)

Cc1ccc(Nc2nccc(N(C)c3ccc4c(C)n(C)nc4c3)n2)cc1S(N)(=O)=O — inhibition (enzyme activity, inhibitor; 0.3 µM): -8%
CO[C@@H](C)c1c(Nc2ccc([C@@H](N(C)C(=O)C3CCS(=O)(=O)CC3)C(F)(F)F)cc2)cnc2cc(Cl)nn12 — remaining binding (cell-free assay, competition with immobilised ligand; 1 µM): 71%
Cn1c2c(c3ccc(Cl)c(Cl)c31)C(C#N)C(C)(C)NC2=O (centres unmarked) — ΔTm (thermal stability, DSF; 10 µM): 0.5 °C
COc1cc2c(Nc3ccc(Br)cc3F)ncnc2cc1OCC1CCN(C)CC1 — remaining signal (cell-free assay; 0.5 µM): 98.1%
Cn1c2c(c3ccc(Cl)c(Cl)c31)C(C#N)C1(CCOCC1)NC2=O (centres unmarked) — ΔTm (thermal stability, DSF; 10 µM): 0.2 °C
CC(C)CC(=O)N1CCc2nc(-c3ccc(Br)cc3)nc(N(C)Cc3ccccc3)c2C1 — remaining binding (cell-free assay, competition with immobilised ligand; 0.1 µM): 100%
Cn1c2c(Cl)c(Cl)ccc2c2cn[nH]c(=O)c21 — ΔTm (thermal stability, DSF; 10 µM): -0.1 °C
Cc1ccc(C(=O)Nc2ccc(CN3CCN(C)CC3)c(C(F)(F)F)c2)cc1C#Cc1cnc2cccnn12 — remaining activity (enzyme activity, inhibitor; 23.5 nM): 97%
Cn1c2c(Cl)c(Cl)ccc2c2cc(N)[nH]c(=O)c21 — ΔTm (thermal stability, DSF; 10 µM): 0.1 °C
Cc1sc(C(=O)NC2COC2)cc1-n1cc(NC(=O)Nc2c(F)cccc2Cl)cn1 — remaining activity (enzyme activity, inhibitor; 10 µM): 91.3%
COc1cc2c(N3CCN(C(=O)Nc4ccc(OC(C)C)cc4)CC3)ncnc2cc1OCCCN1CCCCC1 — remaining signal (cell-free assay; 0.5 µM): 95%
COc1ccc2c(O[C@@H]3C[C@H]4C(=O)N[C@]5(C(=O)O)CC5/C=C\CCCCC[C@H](NC(=O)OC5CCCC5)C(=O)N4C3)cc(-c3csc(NC(=O)C(C)C)n3)nc2c1C (some centres unmarked) — remaining binding (cell-free assay, competition with immobilised ligand; 1 µM): 100%
N#CCCc1ccc2c(c1)-c1[nH]c3ccc([N+](=O)[O-])cc3c1CC(=O)N2 — remaining signal (cell-free assay; 0.5 µM): 89.7%
CC(C)(C)c1nc2c(s1)c1nc(N)ncc1c1ccc(NS(=O)(=O)c3c(F)cccc3F)c(F)c12 — remaining activity (enzyme activity, inhibitor, radiometric; 1 µM): 86%
O=C(O)c1cc(-c2ccc(C3CCNCC3)cc2)c2ccc(-c3ccc(C(F)(F)F)cc3)cc2c1 — remaining binding (cell-free assay, competition with immobilised ligand; 1 µM): 100%
Cn1c2c(Cl)c(Cl)ccc2c2cc[nH]c(=O)c21 — ΔTm (thermal stability, DSF; 10 µM): -0.2 °C
Cc1cc(-n2nc(Cc3cc(F)cc(C(F)(F)F)c3)nc2C)ccc1C(N)=O — remaining binding (cell-free assay, competition with immobilised ligand; 1 µM): 95%
COc1cc2ncnc(Nc3ccc(Oc4ccccc4)cc3C)c2cc1OC — inhibition (enzyme activity, inhibitor; 1 µM): 4%
C[C@@H]1CCN(C(=O)CC#N)C[C@@H]1N(C)c1ncnc2[nH]ccc12 — remaining signal (cell-free assay, inhibitor; 0.5 µM): 101%
Cc1cnc(NC2CCOCC2)nc1-n1cnc(C(=O)NC(CN)c2cc(F)cc(Cl)c2)c1 (centres unmarked) — remaining activity (enzyme activity, inhibitor, radiometric; 1 µM): 33%
COc1cc2ncnc(Nc3ccc(F)c(Cl)c3)c2cc1OCCCN1CCOCC1 — remaining signal (cell-free assay; 0.5 µM): 103%
Cn1c2c(c3ccc(Cl)c(Cl)c31)C(C#N)C1(CCCCC1)NC2=O (racemic) — ΔTm (thermal stability, DSF; 10 µM): -0.2 °C
O=C(NC[C@@H]1[C@H]2CN(C(=O)OCc3cc(C(F)(F)F)cc(C(F)(F)F)c3)C[C@@H]12)c1ccc2[nH]nnc2c1 — remaining binding (cell-free assay, competition with immobilised ligand; 1 µM): 89%
CNC(=O)c1cc(Oc2ccc(NC(=O)Nc3ccc(Cl)c(C(F)(F)F)c3)cc2)ccn1 — inhibition (enzyme activity, inhibitor; 0.3 µM): -4%
O=C(N[C@H]1CCCCC/C=C\C2C[C@@]2(C(=O)O)NC(=O)[C@@H]2C[C@@H](Oc3ccncc3)CN2C1=O)OC1CCCC1 (some centres unmarked) — remaining binding (binding, competition with immobilised ligand; 1 µM): 100%
F[C@@H]1CCN(c2nccc(-c3cnn4ncccc34)n2)C1 — remaining binding (binding; 1 µM): 86%
CCCS(=O)(=O)Nc1ccc(F)c(C(=O)c2c[nH]c3ncc(-c4ccc(Cl)cc4)cc23)c1F — inhibition (enzyme activity, inhibitor; 1 µM): < 10%
CNC(=O)Nc1ccc2c(c1)CC[C@@]21OC(=O)N(CC(=O)N(Cc2ccc(F)cc2)[C@@H](C)C(F)(F)F)C1=O — remaining binding (cell-free assay, competition with immobilised ligand; 1 µM): 84%
CC(C)(O)[C@H]1CC[C@H](Nc2ccc3ncc(-c4cccc(C(F)(F)F)c4)n3n2)CC1 — remaining activity (enzyme activity, inhibitor; 1 µM): 90%
